Results on 7 molecules are retold here after ChEMBL document CHEMBL4665766, “Synthesis and in vitro evaluation of vanillin derivatives as multi-target therapeutics for the treatment of Alzheimer's disease” (Bioorg Med Chem Lett, 2020).

A short description of experiment [1]: Antioxidant activity assessed as DPPH free radical scavenging activity after 1 hr by microplate reader based assay. It is filed as functional. (Loss of DPPH colour is used to gauge radical scavenging.)
Experiment [2] is described as follows: Antioxidant activity assessed as increase in total ferric ion reducing activity using FeCl3.H2O and TPTZ by measuring trolox equivalents at pH 3.6 measured at different time interval up to 150 mins by microplate reader based FRAP assay. Type of experiment: functional. On the set-up: unit not given here. The conditions noted are these: time min <=150.
Experiment [3] deals with Cholinesterase (Equus caballus, UniProt P81908). The experiment is described as follows: (§1) Inhibition of equine BuChE by Ellman's method. The essentials: (§2)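 Equine serum BuChE stock at 22 U/mL in 20 mM Tris HCl (pH 7.5), diluted 3/100 before use. Methanol dilutions of compound (≤1% DMSO) were preincubated 10 min at 37°C with enzyme and 3 mM DTNB solution (phosphate/Hepes buffer, pH 7.5). Butyrylthiocholine iodide solution (15 mM) was then added, with 10 min further incubation, and absorbance was read at 415 nm. IC50 (50% activity inhibited) was taken from 3 independent experiments.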
Sequence of Cholinesterase (P81908 whole entry): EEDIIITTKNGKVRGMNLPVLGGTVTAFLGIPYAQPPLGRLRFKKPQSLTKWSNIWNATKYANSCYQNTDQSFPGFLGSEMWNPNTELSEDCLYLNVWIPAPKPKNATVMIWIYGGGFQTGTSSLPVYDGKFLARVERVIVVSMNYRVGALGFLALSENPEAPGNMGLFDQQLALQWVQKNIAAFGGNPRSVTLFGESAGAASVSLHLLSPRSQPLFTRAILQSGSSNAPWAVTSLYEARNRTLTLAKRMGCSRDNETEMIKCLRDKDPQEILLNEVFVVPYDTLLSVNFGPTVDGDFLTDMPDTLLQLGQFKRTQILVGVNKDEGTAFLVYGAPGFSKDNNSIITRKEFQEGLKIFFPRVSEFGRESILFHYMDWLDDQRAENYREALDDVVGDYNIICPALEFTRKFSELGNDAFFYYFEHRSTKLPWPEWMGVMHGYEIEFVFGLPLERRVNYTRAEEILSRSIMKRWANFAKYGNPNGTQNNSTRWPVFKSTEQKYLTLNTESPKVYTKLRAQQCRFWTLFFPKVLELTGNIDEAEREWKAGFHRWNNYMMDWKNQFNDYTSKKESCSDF
For orientation: In Ellman's method for cholinesterases, released thiocholine reacts with DTNB.

Experiment [4] is described as follows: Potency index, ratio of trolox to test compound for antioxidant activity assessed as trolox equivalent of AAPH scavenging activity by ORAC fluorescein assay. Type of experiment: functional. The essentials:
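Compounds from 10 mM DMSO stocks and Trolox diluted in 75 mM phosphate buffer, pH 7.4. […] with 25 nM sodium fluorescein (solution concentration), then 0.15 M AAPH solution added. Fluorescence (ex 485, em 525 nm) […]. TE from comparing the slopes of Trolox and compound calibration curves; mean ± SD of 3 independent experiments.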

A short description of experiment [5]: Potency index, ratio of test compound trolox equivalent to vanillin trolox equivalent for antioxidant activity assessed as ferric ion reducing activity by FRAP assay. Type of experiment: functional.
A short description of experiment [6]: Antioxidant activity assessed as trolox equivalent of AAPH-induced radical scavenging activity preincubated for 10 mins followed by AAPH addition and measured every minute for 35 mins by ORAC fluorescein assay. It is filed as functional. The conditions noted are these: time min <=35.
The target in experiment [7] is Acetylcholinesterase (Electrophorus electricus, UniProt O42275). As to the kind of experiment: (§3) Inhibition of electric eel AChE by Ellman's method. The gist of the method:
(§4)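 Electrophorus electricus AChE stock at 22 U/mL in 20 mM Tris HCl (pH 7.5), diluted 1/100 before use. Compound dilution series in methanol (≤1% DMSO) was preincubated with enzyme and DTNB solution (3 mM, phosphate/Hepes 0.05 M/0.09 M, pH 7.5) for 10 min at 37°C. Acetylthiocholine iodide solution (15 mM) was then added for a further 10 min, and A415 was read. IC50 is the 50% activity inhibition point, from 3 independent experiments.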

For experiment [8], the target named is Cholinesterase (Equus caballus) (UniProt P81908). The experiment is described as follows: Potency index, ratio of neostigmine IC50 to test compound IC50 for inhibition of equine BuChE.
Sequence of Cholinesterase (Equus caballus) (P81908 whole entry): as above
Experiment [9] has the same target. The experiment is described as follows: Potency index, ratio of rivastigmine IC50 to test compound IC50 for inhibition of equine BuChE.
Experiment [10] in a line: Selectivity index, ratio of IC50 for electric eel AChE to IC50 for equine BuChE. The gist of the method: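 Ratio of Ellman-assay IC50 values, AChE IC50 divided by BuChE IC50. Electric eel AChE was diluted 1/100 with acetylthiocholine substrate. Equine BuChE was diluted 3/100 with butyrylthiocholine substrate. Both enzymes were preincubated with compound and DTNB for 10 min at 37°C, given 10 min with substrate, and read at 415 nm.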

Experiment [11] has as its target Cholinesterase (Equus caballus) (UniProt P81908). The experiment is described as §1. The gist of the method: as §2
Experiment [12] addresses Acetylcholinesterase (Electrophorus electricus) (UniProt O42275). The description is as §3. The essentials: as §4

A word on the IC50: it is the midpoint of a concentration-inhibition curve.

Each structure is given as a SMILES string. Active and inactive are the calls of the source. The rule behind the calls is not given here.

Sequence of Acetylcholinesterase (O42275 whole entry): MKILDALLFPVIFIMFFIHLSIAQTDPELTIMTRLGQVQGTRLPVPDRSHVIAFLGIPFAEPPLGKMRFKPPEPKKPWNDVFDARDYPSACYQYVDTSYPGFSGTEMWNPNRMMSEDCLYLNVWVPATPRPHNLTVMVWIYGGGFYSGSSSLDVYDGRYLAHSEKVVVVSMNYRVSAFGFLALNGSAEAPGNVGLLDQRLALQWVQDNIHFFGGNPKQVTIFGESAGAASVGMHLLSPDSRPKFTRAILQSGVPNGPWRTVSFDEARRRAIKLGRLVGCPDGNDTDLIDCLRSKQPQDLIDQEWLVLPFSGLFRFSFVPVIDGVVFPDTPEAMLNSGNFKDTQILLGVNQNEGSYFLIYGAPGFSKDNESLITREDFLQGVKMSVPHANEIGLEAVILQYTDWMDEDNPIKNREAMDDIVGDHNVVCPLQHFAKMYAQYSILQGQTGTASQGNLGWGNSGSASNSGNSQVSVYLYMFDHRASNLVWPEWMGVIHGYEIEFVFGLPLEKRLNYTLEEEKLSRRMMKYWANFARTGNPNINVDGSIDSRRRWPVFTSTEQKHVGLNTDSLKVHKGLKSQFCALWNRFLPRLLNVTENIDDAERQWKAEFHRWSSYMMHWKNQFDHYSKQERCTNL
Sequence of Acetylcholinesterase (Electrophorus electricus) (O42275 24-633 limits assumed): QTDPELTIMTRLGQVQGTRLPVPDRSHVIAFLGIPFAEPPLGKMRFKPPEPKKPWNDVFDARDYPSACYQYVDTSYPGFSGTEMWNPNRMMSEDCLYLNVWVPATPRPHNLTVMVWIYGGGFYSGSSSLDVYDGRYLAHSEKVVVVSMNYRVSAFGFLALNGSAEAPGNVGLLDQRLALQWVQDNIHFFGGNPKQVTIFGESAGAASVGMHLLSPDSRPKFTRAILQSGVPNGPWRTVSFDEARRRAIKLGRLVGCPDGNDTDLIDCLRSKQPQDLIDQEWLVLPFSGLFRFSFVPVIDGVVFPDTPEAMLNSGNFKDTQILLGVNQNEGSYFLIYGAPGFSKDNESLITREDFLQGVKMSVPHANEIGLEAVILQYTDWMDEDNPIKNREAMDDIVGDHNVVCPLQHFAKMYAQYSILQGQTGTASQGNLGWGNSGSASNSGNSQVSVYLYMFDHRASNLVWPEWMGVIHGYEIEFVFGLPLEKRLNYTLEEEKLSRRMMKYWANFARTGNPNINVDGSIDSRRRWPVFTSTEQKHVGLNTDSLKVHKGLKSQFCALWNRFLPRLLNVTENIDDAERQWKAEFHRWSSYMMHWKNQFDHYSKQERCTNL

As for `COc1cc(CNCCCNC(=O)c2ccccc2CO)ccc1O`, in experiment [1], the IC50 turned out to be 113 µM. The Activity in experiment [2] worked out at 0.96.
In the case of `COc1cc(CN(CCCN2C(=O)c3cccc4cccc(c34)C2=O)Cc2ccc(O)c(OC)c2)ccc1O`, the IC50 in [3] was 0.27 µM; in [1], 16.7 µM; in experiment [7], 14.3 µM. In addition, the Ratio in [4] was 10; in experiment [5], 25. The Activity amounted to 9.43 in experiment [6] and 0.49 in [2]. The Ratio IC50 in experiment [8] was 10; in experiment [9], 3; in experiment [10], 53.1.
Take `COc1cc(C=O)ccc1O` [VANILLIN]: the inhibition result in [11] and in experiment [12] was “inactive” throughout. Besides, the Activity turned out to be 2.2 in [6] and 0.02 in experiment [2]. Further, the IC50 in experiment [1] stood at 7920 µM.
Consider `CN(C)C(=O)Oc1cccc([N+](C)(C)C)c1` [NEOSTIGMINE], for which the figures for the half-maximal inhibitory concentration (IC50) in [3] and in experiment [7] were 2.93 µM and 7.5 µM, respectively. Also, the Ratio IC50 in experiment [10] turned out to be 2.56.
Consider `COc1cc(CNCCCCN2C(=O)c3cccc4cccc(c34)C2=O)ccc1O`, for which the IC50 is 0.9 µM in [3], 62 µM in [1] and 13.7 µM in experiment [7]. In addition, the Activity is 8.1 in experiment [6] and 0.26 in experiment [2]. Besides, the Ratio IC50 in experiment [10] turned out to be 15.2.
On to `COc1cc(CNCCCCCCN2C(=O)c3ccccc3C2=O)ccc1O`, for which the values for the IC50 in [3], in experiment [1] and in experiment [7] were 0.37 µM, 82.3 µM and 4.67 µM, respectively. Also, the results for the Activity in experiment [6] and in experiment [2] were 13.2 and 0.23, respectively. For the same molecule, the Ratio IC50 in [10] came out at 12.6.
Take `COc1cc(CNCCCCCCCN2C(=O)c3cccc4cccc(c34)C2=O)ccc1O`: the values for the IC50 in [3], in experiment [1] and in [7] were 1.5 µM, 70 µM and 3.33 µM, respectively. For the same molecule, the Activity in experiment [6] is 6.7; in [2], 0.34. For the same molecule, the Ratio IC50 in experiment [10] amounted to 2.22.
